Screens as filed in PubChem BioAssay.
Rows were chosen to be rich in hits. Some 1.8% of all compounds tested hit in one or more screens of this group.
PTPN22 inh 2: LYP (human) phosphatase inhibition; Q9Y2R2; recombinant LYP catalytic domain, DiFMUP fluorescence; inhibition, % at 2 µM; 96,000 compounds, 0.21% hits; AID 640;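 active = inhibition at 2 µM at or above a set limit, the screen mean plus 3 SD, cut at about 24% in these data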;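 note: 0% = DMSO with enzyme and 100% = enzyme fully blocked by orthovanadate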
PLK1 kinase inh: inhibitors of human PLK1 kinase; recombinant PLK1 kinase, TR-FRET peptide phosphorylation; inhibition, % at 10 µM; 97,000 compounds, 0.53% hits; AID 619;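 active = inhibition of 50% or more in the single-concentration screen; inactive = inhibition below 50%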;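 note: 0% = DMSO max control and 100% = H-89 dihydrochloride min control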
Target sequence (P53350 whole entry, looked up): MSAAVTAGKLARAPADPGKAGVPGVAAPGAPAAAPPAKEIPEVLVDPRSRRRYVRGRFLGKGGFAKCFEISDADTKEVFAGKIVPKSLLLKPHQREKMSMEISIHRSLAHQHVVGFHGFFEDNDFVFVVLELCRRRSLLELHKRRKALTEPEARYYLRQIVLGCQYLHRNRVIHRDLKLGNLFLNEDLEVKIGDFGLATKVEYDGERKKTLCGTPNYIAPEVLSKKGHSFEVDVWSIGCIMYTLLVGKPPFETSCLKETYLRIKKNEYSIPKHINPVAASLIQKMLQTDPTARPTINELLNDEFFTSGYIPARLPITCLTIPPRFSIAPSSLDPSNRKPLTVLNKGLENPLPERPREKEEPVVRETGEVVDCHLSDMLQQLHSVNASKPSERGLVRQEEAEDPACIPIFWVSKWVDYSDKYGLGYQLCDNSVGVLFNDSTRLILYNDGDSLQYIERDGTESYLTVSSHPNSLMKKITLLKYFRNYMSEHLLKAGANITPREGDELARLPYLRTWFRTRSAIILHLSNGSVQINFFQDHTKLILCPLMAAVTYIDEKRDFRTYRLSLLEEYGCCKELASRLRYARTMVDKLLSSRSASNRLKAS
Rev-RRE block: inhibitors of HIV-1 Rev-RRE RNA interaction | Rev peptide-RRE RNA binding, FRET | 97,000 compounds, 0.79% hits | AID 704 | P05866 | inhibition, % at 8 µM;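 active = inhibition above the screen-wide mean plus 3 SD, cut at about 35% in these data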;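 note: 0% = median DMSO wells and 100% = median Neomycin B control wells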
Target sequence (P05866 whole entry, looked up): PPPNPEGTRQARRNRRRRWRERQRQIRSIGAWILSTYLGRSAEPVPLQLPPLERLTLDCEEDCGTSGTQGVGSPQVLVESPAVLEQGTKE
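Test system – labelled RRE RNA duplex and labelled Rev peptide · Reagent – labelled Rev peptide · Doses – one concentration, 8 µM nominal · Incubation – 5 + 15 min at 25 °C · Signal – FRET fluorescence readout · Read-out basis – % inhibition of FRET ratio versus controls · Control set – DMSO wells as 0% and neomycin B wells as 100% inhibition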
PLK1 PBD inh: Plk1 (human) PBD binding inhibition. P53350. Plk1 PBD phosphopeptide binding, fluorescence polarization. inhibition, %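 (tested at about 20 µM)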. 97,000 compounds, 0.13% hits. AID 693; in the data active = inhibition above about 34%, passing the limit was not always enough
LYP act: increases human PTPN22 phosphatase activity. Q9Y2R2. recombinant LYP, DiFMUP fluorescence; 0 = plate median, 100 = signal doubled. activation, % at 2 µM. 96,000 compounds, 0.11% hits;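 active = activation at 2 µM above a set limit, the mean plus 5 SD, cut at about 37% in these data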
EphB4 ephrin blk: blocks human EphB4 binding to ephrin-B2. P54760. EphB4 LBD / TNYL-RAW-Alexa532 peptide, fluorescence polarization. inhibition, % at 7 µM. 97,000 compounds, 0.15% hits. AID 720;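 active = inhibition above the screen-wide mean inhibition plus 3 SD, cut at about 15% in these data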;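 note: 0% = DMSO wells and 100% = excess unlabeled TNYL-RAW peptide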
An asterisk follows results filed as active; / = no result given; [ ] = another dose, or the depositor's remark.

SMILES	PTPN22 inh 2	PLK1 kinase inh	Rev-RRE block	PLK1 PBD inh	LYP act	EphB4 ephrin blk
O=C(OCC#CCSc1nnc(-c2ccncc2)o1)c1cccs1	-0.6	54.2*	-7.7	-11.2	4.8	-5.5
N#CC1=C(N)SC(N)=C(C#N)C1c1c(Cl)cccc1Cl	-2.8	12.0	10.9	-4.2	3.0	-1.8
CC(C)[C@H](NC(=O)NCc1ccco1)C(=O)O	5.5	-13.8	3.4	3.2	-7.3	-2.8
CC1(C)CC(=O)C2=C(C1)Nc1ccccc1NC2c1nc2ccccc2[nH]1 (stereo not drawn)	-5.7	-13.8	-0.3	31.1	3.3	-8.5
Cc1cccc(-n2c(SCC(=O)N3CCCC3)nc3n[nH]c(C)c3c2=N)c1	-4.3	5.0	3.4	6.4	1.6	-4.7
CC12CCC(C(=O)N(NC(=O)c3cc(Cl)ccc3O)C1=O)C2(C)C (stereo not drawn)	-1.1	-12.7	6.9	7.7	4.0	5.1
COc1ccc2c(c1OC)C(=O)OC2CC(=O)c1ccc(O)c(O)c1 (stereo not drawn)	6.9	16.1	7.0	3.7	-6.3	3.6
O=C(NC(C(=O)c1ccccc1)n1c(=O)cc[nH]c1=S)c1ccccc1 (stereo not drawn)	2.2	-6.5	3.4	27.3	-2.4	-0.5
COc1ccc(-n2c(Cc3cccn3C)nnc2SCC(=O)Nc2cccc(NC(C)=O)c2)cc1	-7.1	-3.0	9.6	0.6	3.5	6.2
Cc1cccc(NC(=O)CSc2nnc(-c3ccc(S(=O)(=O)N4CCCC4)cc3)o2)c1	-10.2	1.1	3.6	5.5	9.0	16.8*
N#CC1=C(N)SC(N)=C(C#N)C1c1cccc(Oc2ccccc2)c1	17.4	-17.0	80.1*	-6.1	-12.1	10.6
COc1cccc(C(=O)Nc2ccc(F)c(F)c2F)c1	-6.9	4.3	0.6	10.9	10.1	2.3
Cc1cc(/C=C2\SC(=Nc3ccccc3)NC2=O)c(C)n1-c1ccc(S(N)(=O)=O)cc1	18.5	0.6	13.0	-27.7	-14.7	3.0
O=c1[nH]c(NCc2ccccc2)nc2c1CCCC2	9.1	2.5	9.7	-4.4	-5.3	2.5
O=C1/C(=C/c2ccc(N3CCCC3)cc2)NC(=S)N1C1CC1	-22.3	-39.3	137.4*[fluorescence artefact?]	-201.0	23.1	5.4
N#CC1=C(N)SC(N)=C(C#N)C1CCc1ccccc1	5.4	-0.1	78.7*	-16.2	-2.2	-8.7
Cc1nc(NC(=O)c2ccc(Cl)cc2)sc1-c1csc(Nc2cccc(F)c2)n1	5.6	-8.1	4.3	-19.7	-1.8	-3.6
CCn1c(SC(C)C(=O)OC)nnc1-c1c[nH]c2ccccc12 (stereo not drawn)	/	64.5*	3.0	5.8	/	-4.4
CSc1nnc(C)c(/C=C/Nc2ccc(F)cc2)n1	8.4	-0.4	89.3*[fluorescence artefact?]	-36.3	-4.7	4.8
O=C(COc1ccccc1Cl)N1CCN(c2ccc([N+](=O)[O-])c(N3CCOCC3)c2)CC1	1.4	-7.4	4.6	-37.1	3.9	-6.0
CCOC(=O)C(NCc1ccc2c(c1)OCO2)(NC(=O)c1ccccc1)C(F)(F)F (stereo not drawn)	1.6	-10.5	2.8	0.6	1.3	2.4
COCCCN=C(c1ccco1)n1c(=S)nc(-c2ccco2)n(CCCOC)c1=S	-10.9	13.0	7.8	-13.7	8.0	0.1
Cc1ccc(Cn2ccc(NC(=O)CCSc3nc(-c4ccco4)cc(C(F)(F)F)n3)n2)cc1	-4.3	-9.0	9.6	15.2	1.4	11.8
COc1cccc(C(=O)Oc2cc(-c3ccccc3)no2)c1	-8.1	-3.8	10.9	-14.6	8.5	-8.0
Nc1c(C(=O)Nc2nc3ccccc3s2)sc2nc(-c3cccs3)ccc12	34.6*	-18.4	132.7*[fluorescence artefact?]	-55.4	-31.0	2.8
SMILES	PTPN22 inh 2	PLK1 kinase inh	Rev-RRE block	PLK1 PBD inh	LYP act	EphB4 ephrin blk
CN(c1ccccc1C(=O)Nc1ccccc1C(=O)NCc1ccco1)S(C)(=O)=O	6.4	-15.1	1.1	-5.2	-13.1	15.4*
CCNc1ccc(Br)cc(C(=O)/C=C/c2ccccc2Cl)c1=O	14.3	-2.0	76.8*[fluorescence artefact?]	-14.8	-14.8	0.5
Cc1cc(C(=O)Nc2sc(C)c(C)c2C#N)no1	-0.9	-1.2	5.8	2.7	1.0	1.8
O=C1/C(=C/Nc2ccc3c(c2)OCO3)CCc2ccccc21	2.4	2.5	45.8*	0.8	-2.8	-1.5
O=C(Nc1nccs1)c1cccc(N2C(=O)c3cccc4c([N+](=O)[O-])ccc(c34)C2=O)c1	3.8	-12.6	50.8*	-11.2	-2.0	1.4
O=C1CCNc2cc3ccccc3cc21	-4.0	-2.1	44.5*	-3.2	3.9	-3.1
COCCCNc1c2c3c(cccc3[nH]c1=O)C(=O)c1ccccc1-2	-3.7	-157.6	141.1*[fluorescence artefact?]	18.2	3.1	47.8*[fluorescence artefact?]
c1ccc(-c2cn3nc4c(nc3n2)CCCC4)cc1	-0.3	12.6	47.5*	-3.6	2.5	-4.3
Cn1c(=NC(=O)C2CC2)sc2cccc(F)c21	/	67.1*	0.6	27.8	/	-3.0
CC(=O)Nc1cccc(NC(=O)CSc2nnc(Cc3cccn3C)n2-c2ccc(C)cc2)c1	-4.6	2.1	6.3	9.5	1.9	16.4*
Oc1ccccc1-c1nnc(-c2ccc(C(F)(F)F)cc2)o1	8.5	-2.5	11.5	-11.3	-10.3	2.2
O=C1/C(=C/c2ccc(N3CCOCC3)o2)SC(=Nc2ccccc2)N1CCc1c[nH]c2ccccc12	8.0	-20.4	136.0*[fluorescence artefact?]	-176.8	-4.1	3.4
Nc1cc(N)c(OCC(F)(F)F)cc1OCC(F)(F)F	0.1	-15.6	67.9*	-10.3	-0.7	-1.4
CCOc1ccc(N(CC(=O)Nc2ccccc2C(=O)NCc2ccco2)S(C)(=O)=O)cc1	41.2*	-8.2	6.1	15.3	-42.1	4.4
COc1ccc(N=C2NC(=O)S/C2=C\c2ccc(N(C)C)cc2)cc1	2.5	-6.9	116.7*[fluorescence artefact?]	-426.1	-5.2	9.5
CCCCOc1c(Br)cc(/C=C2\N=C(C)OC2=O)cc1OCC	-25.7	-10.9	-4.5	6.5	29.5	-4.6
CCOC(=O)c1sc2cc([N+](=O)[O-])cc(SCC(C)C)c2c1N	3.5	-16.4	61.7*	-32.2	-4.9	6.0
CCOc1ccc(N=C2NC(=O)S/C2=C\c2ccc(Cl)cc2)cc1	25.8*	-11.2	3.8	13.7	-21.7	-1.2
Cc1ccc(C2C=C(c3ccc4c(c3)OCO4)Nc3ncnn32)cc1 (stereo not drawn)	8.6	-1.3	29.5	-30.7	-8.1	-1.7
O=C1/C(=C/c2ccccc2)Nc2ccccc21	2.2	-43.1	128.9*[fluorescence artefact?]	-138.8	2.6	7.5
CC1(C)CC(=O)C2=C(C1)OC1=C(C(=O)CC(C)(C)C1)C2c1ccc(O)cc1O	5.5	-16.7	94.2*[fluorescence artefact?]	-1.4	-6.0	8.0
Cc1ccc(C)c2nc3sc(C(=O)N4CCCc5ccccc54)c(N)c3cc12	2.7	-17.8	62.4*	-45.0	0.6	3.3
O=C(Nc1ccccc1Sc1ccccc1)c1ccccc1F	7.6	-6.5	13.9	3.7	-9.5	16.4*
